Data from ChEMBL document CHEMBL3875141, “2,4,5-Trisubstituted thiazole derivatives as HIV-1 NNRTIs effective on both wild-type and mutant HIV-1 reverse transcriptase: Optimization of the substitution of positions 4 and 5” (Eur J Med Chem, 2016).

Legend:
[1] = tested on: Human immunodeficiency virus 1; test: Ratio of IC50 for HIV-1 NL4-3 harboring RT-Y181C mutant infected in HEK293T cells co-expressing vesicular stomatitis virus glycoprotein to IC50 for wild-type HIV-1 NL4-3 infected in HEK293T cells co-expressing vesicular stomatitis virus glycoprotein; format: functional, HEK-293T
Outline: (§1)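 Fold change: mean IC50 against each RT-mutant VSV-G-pseudotyped virus divided by IC50 against wild-type pseudovirus. Both values come from the same HEK293T assay: 0.2 ng p24/mL inoculum, compound added 15 min before infection, luciferase read-out at 48 h.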

[2] = tested on: Human immunodeficiency virus 1; test: Ratio of IC50 for HIV-1 NL4-3 harboring RT-K103N/P225H double mutant infected in HEK293T cells co-expressing vesicular stomatitis virus glycoprotein to IC50 for wild-type HIV-1 NL4-3 infected in HEK293T cells co-expressing vesicular stomatitis virus glycoprotein; format: functional, HEK-293T; outline: as §1
[3] = tested on: Human immunodeficiency virus 1; test: Ratio of IC50 for HIV-1 NL4-3 harboring RT-K103N/Y181C double mutant infected in HEK293T cells co-expressing vesicular stomatitis virus glycoprotein to IC50 for wild-type HIV-1 NL4-3 infected in HEK293T cells co-expressing vesicular stomatitis virus glycoprotein; format: functional, HEK-293T; outline: as §1
[4] = tested on: Human immunodeficiency virus 1; test: Ratio of IC50 for HIV-1 NL4-3 harboring RT-K103N/Y188L double mutant infected in HEK293T cells co-expressing vesicular stomatitis virus glycoprotein to IC50 for wild-type HIV-1 NL4-3 infected in HEK293T cells co-expressing vesicular stomatitis virus glycoprotein; format: functional, HEK-293T; outline: as §1
[5] = tested on: Human immunodeficiency virus 1; test: Antiviral activity against HIV-1 NL4-3 harboring RT-K103N/Y181C double mutant infected in HEK293T cells coexpressing vesicular stomatitis virus glycoprotein pretreated with cells for 15 mins followed by viral infection measured after 48 hrs by luciferase reporter gene assay; format: functional, cell-based; conditions: hek-293t
Outline: (§2)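 VSV-G-pseudotyped HIV-1 (wild-type or RT mutant) produced by co-transfection of HEK293T cells (calcium phosphate), supernatant harvested 48 h, 0.22 µm filtered, normalised by p24 ELISA to 0.2 ng p24/mL.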

[6] = tested on: Human immunodeficiency virus 1; test: Ratio of IC50 for HIV-1 NL4-3 harboring RT-K103N mutant infected in HEK293T cells co-expressing vesicular stomatitis virus glycoprotein to IC50 for wild-type HIV-1 NL4-3 infected in HEK293T cells co-expressing vesicular stomatitis virus glycoprotein; format: functional, HEK-293T
[7] = tested on: Human immunodeficiency virus 1; test: Antiviral activity against HIV-1 NL4-3 harboring RT-K103N/V108I double mutant infected in HEK293T cells coexpressing vesicular stomatitis virus glycoprotein pretreated with cells for 15 mins followed by viral infection measured after 48 hrs by luciferase reporter gene assay; format: functional, cell-based; conditions: hek-293t; outline: as §2
[8] = tested on: Human immunodeficiency virus 1; test: Antiviral activity against HIV-1 NL4-3 harboring RT-Y181C mutant infected in HEK293T cells coexpressing vesicular stomatitis virus glycoprotein pretreated with cells for 15 mins followed by viral infection measured after 48 hrs by luciferase reporter gene assay; format: functional, cell-based; conditions: hek-293t; outline: as §2
[9] = tested on: Human immunodeficiency virus 1; test: Ratio of IC50 for HIV-1 NL4-3 harboring RT-L100I/K103N double mutant infected in HEK293T cells co-expressing vesicular stomatitis virus glycoprotein to IC50 for wild-type HIV-1 NL4-3 infected in HEK293T cells co-expressing vesicular stomatitis virus glycoprotein; format: functional, HEK-293T; outline: as §1
[10] = tested on: Human immunodeficiency virus 1; test: Antiviral activity against wild-type HIV-1 NL4-3 harboring vesicular stomatitis virus glycoprotein infected in HEK293T cells pretreated with cells for 15 mins followed by viral infection measured after 48 hrs by luciferase reporter gene assay; format: functional, cell-based; conditions: Human immunodeficiency virus 1, NL4-3, HEK-293T; outline: as §2
[11] = tested on: Human immunodeficiency virus 1; test: Ratio of IC50 for HIV-1 NL4-3 harboring RT-K103N/V108I double mutant infected in HEK293T cells co-expressing vesicular stomatitis virus glycoprotein to IC50 for wild-type HIV-1 NL4-3 infected in HEK293T cells co-expressing vesicular stomatitis virus glycoprotein; format: functional, HEK-293T; outline: as §1
[12] = Cytotoxicity against HEK293T cells at 10 uM after 48 hrs by cell proliferation assay; format: toxicity, cell-based; conditions: human, hek-293t
Outline: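 HEK 293T cells seeded at 1×10^4 cells/well, treated next day with serially diluted compounds and cultured 48 h; viability read with a cell proliferation assay kit per manufacturer's instructions. Footnote reports testing at a final concentration of 10 μM.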

[13] = tested on: Human immunodeficiency virus 1; test: Antiviral activity against HIV-1 NL4-3 harboring RT-K103N/G190A double mutant infected in HEK293T cells coexpressing vesicular stomatitis virus glycoprotein pretreated with cells for 15 mins followed by viral infection measured after 48 hrs by luciferase reporter gene assay; format: functional, cell-based; conditions: hek-293t; outline: as §2
[14] = tested on: Human immunodeficiency virus 1; test: Antiviral activity against HIV-1 NL4-3 harboring RT-K103N/Y188L double mutant infected in HEK293T cells coexpressing vesicular stomatitis virus glycoprotein pretreated with cells for 15 mins followed by viral infection measured after 48 hrs by luciferase reporter gene assay; format: functional, cell-based; conditions: hek-293t; outline: as §2
[15] = tested on: Human immunodeficiency virus 1; test: Antiviral activity against HIV-1 NL4-3 harboring RT-Y188L mutant infected in HEK293T cells coexpressing vesicular stomatitis virus glycoprotein pretreated with cells for 15 mins followed by viral infection measured after 48 hrs by luciferase reporter gene assay; format: functional, cell-based; conditions: hek-293t; outline: as §2
[16] = tested on: Human immunodeficiency virus 1; test: Antiviral activity against HIV-1 NL4-3 harboring RT-L100I/K103N double mutant infected in HEK293T cells coexpressing vesicular stomatitis virus glycoprotein pretreated with cells for 15 mins followed by viral infection measured after 48 hrs by luciferase reporter gene assay; format: functional, cell-based; conditions: hek-293t; outline: as §2
[17] = tested on: Human immunodeficiency virus 1; test: Antiviral activity against HIV-1 NL4-3 harboring RT-K103N/P225H double mutant infected in HEK293T cells coexpressing vesicular stomatitis virus glycoprotein pretreated with cells for 15 mins followed by viral infection measured after 48 hrs by luciferase reporter gene assay; format: functional, cell-based; conditions: hek-293t; outline: as §2
[18] = tested on: Human immunodeficiency virus 1; test: Ratio of IC50 for HIV-1 NL4-3 harboring RT-Y188L mutant infected in HEK293T cells co-expressing vesicular stomatitis virus glycoprotein to IC50 for wild-type HIV-1 NL4-3 infected in HEK293T cells co-expressing vesicular stomatitis virus glycoprotein; format: functional, HEK-293T; outline: as §1
[19] = tested on: Human immunodeficiency virus 1; test: Ratio of IC50 for HIV-1 NL4-3 harboring RT-K103N/G190A double mutant infected in HEK293T cells co-expressing vesicular stomatitis virus glycoprotein to IC50 for wild-type HIV-1 NL4-3 infected in HEK293T cells co-expressing vesicular stomatitis virus glycoprotein; format: functional, HEK-293T; outline: as §1
[20] = tested on: Human immunodeficiency virus 1; test: Antiviral activity against HIV-1 NL4-3 harboring RT-K103N mutant infected in HEK293T cells coexpressing vesicular stomatitis virus glycoprotein pretreated with cells for 15 mins followed by viral infection measured after 48 hrs by luciferase reporter gene assay; format: functional, cell-based; conditions: hek-293t; outline: as §2
[21] = Inhibition of wild-type HIV-1 reverse transcriptase RNA-dependent DNA polymerase activity assessed as reduction in digoxigenin-11-dUTP incorporation using poly(rA)/oligo(dT) as template/primer incubated for 1 hr; parameters: species or system Human immunodeficiency virus 1

Which results are given for `COc1ccccc1Cc1sc(NCc2ccc3c(c2)CCO3)nc1-c1ccc(F)cc1F`?
Ratio IC50 [1]: 2.9; Ratio IC50 [2]: 23.5; Ratio IC50 [3]: 10.1; Ratio IC50 [4]: >223.7; IC50 [5]: 450 nM; Ratio IC50 [6]: 6.5; IC50 [7]: 760 nM; IC50 [8]: 130 nM; Ratio IC50 [9]: 19.5; IC50 [10]: 44.7 to 45 nM; Ratio IC50 [11]: 17; Activity [12]: Non-Toxic; IC50 [13]: 490 nM; IC50 [14]: > 10 µM; IC50 [15]: > 10 µM; IC50 [16]: 0.87 µM; IC50 [17]: 1050 nM; Ratio IC50 [18]: >223.7; Ratio IC50 [19]: 11; IC50 [20]: 290 nM

Which IC50 [10] does the source give for `Clc1ccc(-c2nc(NCc3ccc4c(c3)CCO4)sc2Cc2c(Cl)cccc2Cl)c(Cl)c1` here?
Its IC50 is 71 nM.

What about the Activity [12] of the same compound?
The Activity was “Non-Toxic”.

With `Fc1ccc(Cc2sc(NCc3ccc4c(c3)CCO4)nc2-c2ccccc2)cc1` as the compound, how does the IC50 [10] read?
Its IC50 is 5670 nM.

What about the Activity [12] of the same compound?
The Activity was “Non-Toxic”.

For `Cc1ccnc2c1NC(=O)c1cccnc1N2C1CC1` [NEVIRAPINE], which “Ratio IC50” value [1] is on record?
The value was 2152.

What about the “Ratio IC50” value [2] of the same compound?
Its value is 177.

And the “Ratio IC50” value [3]?
The value was greater than 322.

And the “Ratio IC50” value [4]?
The value was greater than 322.

And the IC50 [5]?
Its IC50 is greater than 10000 nM.

And the IC50 [21]?
The IC50 was 2100 nM.

What about the “Ratio IC50” value [6] of the same compound?
The value was 519.

And the “Ratio IC50” value [9]?
Its value is 161.

What about the “Ratio IC50” value [11] of the same compound?
Its value is 90.

And the IC50 [13]?
Its IC50 is greater than 10000 nM.

And the IC50 [14]?
The IC50 was greater than 10 µM.

And the IC50 [15]?
The IC50 was greater than 10 µM.

What about the IC50 [16] of the same compound?
The IC50 was 5 µM.

And the “Ratio IC50” value [18]?
The value was greater than 322.

And the “Ratio IC50” value [19]?
Its value is greater than 322.

Which results are given for `O=C1Nc2ccc(Cl)cc2[C@@](C#CC2CC2)(C(F)(F)F)O1` [EFAVIRENZ]?
IC50 [5]: 58.7 nM; IC50 [10]: 1.04 nM; IC50 [14]: 13.8 µM; IC50 [16]: 2.49 µM

With `c1ccc(Cc2sc(NCc3ccc4c(c3)CCO4)nc2-c2ccccc2)cc1` as the compound, how does the IC50 [10] read?
Its IC50 is 239 nM.

And the Activity [12]?
Its Activity is “Non-Toxic”.

With `COc1ccc(Cc2sc(NCc3ccc4c(c3)CCO4)nc2-c2ccccc2)cc1` as the compound, how does the IC50 [10] read?
Its IC50 is greater than 10000 nM.

And the Activity [12]?
Its Activity is “Non-Toxic”.

Which results are given for `Fc1cc(F)cc(Cc2sc(NCc3ccc4c(c3)CCO4)nc2-c2ccc(Cl)cc2Cl)c1`?
IC50 [10]: 68 nM; Activity [12]: Non-Toxic

For `COc1ccccc1Cc1sc(NCc2ccc3c(c2)CCO3)nc1-c1ccc(Cl)cc1Cl`, which IC50 [10] is on record?
The IC50 was 88 nM.

What about the Activity [12] of the same compound?
The Activity was “Non-Toxic”.

With `Clc1cccc(Cl)c1Cc1sc(NCc2ccc3c(c2)CCO3)nc1-c1ccccc1` as the compound, how does the “Ratio IC50” value [1] read?
Its value is 6.3.

What about the “Ratio IC50” value [2] of the same compound?
The value was greater than 161.8.

What about the “Ratio IC50” value [3] of the same compound?
The value was greater than 161.8.

And the “Ratio IC50” value [4]?
The value was greater than 161.8.

What about the IC50 [5] of the same compound?
The IC50 was greater than 10000 nM.

What about the “Ratio IC50” value [6] of the same compound?
Its value is 24.8.

And the IC50 [7]?
Its IC50 is 3000 nM.

And the IC50 [8]?
The IC50 was 390 nM.

And the “Ratio IC50” value [9]?
Its value is 81.7.

What about the IC50 [10] of the same compound?
Its IC50 is 61.8 to 62 nM.

And the “Ratio IC50” value [11]?
Its value is 48.5.

What about the Activity [12] of the same compound?
The Activity was “Non-Toxic”.

And the IC50 [13]?
The IC50 was 560 nM.

And the IC50 [14]?
Its IC50 is greater than 10 µM.

And the IC50 [15]?
The IC50 was greater than 10 µM.

What about the IC50 [16] of the same compound?
The IC50 was 5.05 µM.

And the IC50 [17]?
Its IC50 is greater than 10000 nM.

And the “Ratio IC50” value [18]?
The value was greater than 161.8.

What about the “Ratio IC50” value [19] of the same compound?
Its value is 9.1.

And the IC50 [20]?
Its IC50 is 1530 nM.

With `Clc1ccccc1-c1nc(NCc2ccc3c(c2)CCO3)sc1Cc1c(Cl)cccc1Cl` as the compound, how does the IC50 [10] read?
The IC50 was 22 nM.

And the Activity [12]?
Its Activity is “Non-Toxic”.

Which “Ratio IC50” value [1] does the source give for `Fc1cc(F)cc(Cc2sc(NCc3ccc4c(c3)CCO4)nc2-c2ccccc2Cl)c1` here?
The value was 39.

And the IC50 [21]?
Its IC50 is 25 nM.

And the “Ratio IC50” value [6]?
Its value is 7.8.

And the IC50 [7]?
Its IC50 is 300 nM.

And the IC50 [8]?
The IC50 was 400 nM.

What about the IC50 [10] of the same compound?
The IC50 was 10 nM.

And the “Ratio IC50” value [11]?
The value was 29.

And the Activity [12]?
Its Activity is “Non-Toxic”.

What about the IC50 [15] of the same compound?
The IC50 was 1.4 µM.

What about the “Ratio IC50” value [18] of the same compound?
The value was 136.

And the IC50 [20]?
The IC50 was 80 nM.
